Reference: ChEMBL document CHEMBL1155277, “Synthesis of new 4-isopropylthiazole hydrazide analogs and some derived clubbed triazole, oxadiazole ring systems--a novel class of potential antibacterial, antifungal and antitubercular agents” (Eur J Med Chem, 2009)
Values after ≈ are worked out from the molar mass of the structure shown.

Legend:
Format in all cases: functional
[1] = test system: Bacillus subtilis; test: Antimicrobial activity against Bacillus subtilis ATCC 60511 after 24 hrs by broth microdilution method; conditions: ATCC 60511, 24 h
Method in brief: (§1)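 Broth microdilution in tubes. Compounds were dissolved at 10 mg in 1 mL DMSO and diluted in Mueller-Hinton Broth for bacteria or Sabouraud Liquid Medium for yeasts and A. niger. Final concentrations were 1–500 µg/mL (1, 2, 4, 8, 16, 31.25, 62.5, 125, 250, 500), with DMSO at most 1% v/v. Inoculum was 10^5 cfu/mL, incubated at 37 °C for 24 h. MIC was the lowest concentration giving complete growth inhibition. Media and media-plus-DMSO served as growth controls.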

[2] = test system: Candida tropicalis; test: Antimicrobial activity against Candida tropicalis ATCC 1369 after 24 hrs by broth microdilution method; conditions: ATCC 1369, 24 h; method in brief: as §1
[3] = test system: Klebsiella pneumoniae; test: Antimicrobial activity against Klebsiella pneumoniae ATCC 10031 after 24 hrs by broth microdilution method; conditions: ATCC 10031, 24 h; method in brief: as §1
[4] = test system: Staphylococcus aureus; test: Antimicrobial activity against Staphylococcus aureus ATCC 11632 after 24 hrs by broth microdilution method; conditions: ATCC 11632, 24 h; method in brief: as §1
[5] = test system: Enterococcus faecalis; test: Antimicrobial activity against Streptococcus faecalis ATCC 14506 after 24 hrs by broth microdilution method; conditions: ATCC 14506, 24 h; method in brief: as §1
[6] = test system: Saccharomyces cerevisiae; test: Antimicrobial activity against Saccharomyces cerevisiae ATCC 9763 after 24 hrs by broth microdilution method; conditions: ATCC 9763, 24 h; method in brief: as §1
[7] = test system: Mycobacterium tuberculosis; test: Antitubercular activity against Mycobacterium tuberculosis H37Rv after 21 days by broth dilution assay; conditions: 504 h
Method in brief: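 H37Rv frozen stock in Middlebrook 7H9 broth with 10% albumin-dextrose-catalase and 0.2% glycerol, thawed and diluted to 10⁵ cfu mL⁻¹. Compounds dissolved in DMSO, diluted in broth (final DMSO 1.3%). U-tubes inoculated, incubated 37 °C for 21 days. Growth scored visually against drug-free and inoculum-free controls and isoniazid. MIC = lowest concentration inhibiting […] of starting population.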

[8] = test system: Aspergillus niger; test: Antimicrobial activity against Aspergillus niger ATCC 6275 after 24 hrs by broth microdilution method; conditions: ATCC 6275, 24 h; method in brief: as §1
[9] = test system: Escherichia coli; test: Antimicrobial activity against Escherichia […] after 24 hrs by broth microdilution method; method in brief: as §1
[10] = test system: Pseudomonas aeruginosa; test: Antimicrobial activity against Pseudomonas aeruginosa ATCC 10145 after 24 hrs by broth microdilution method; conditions: ATCC 10145, 24 h; method in brief: as §1

SMILES | MIC [1] [µg/mL] | MIC [2] [µg/mL] | MIC [3] [µg/mL] | MIC [4] [µg/mL] | MIC [5] [µg/mL] | MIC [6] [µg/mL] | MIC [7] [µg/mL] | MIC [8] [µg/mL] | MIC [9] [µg/mL] | MIC [10] [µg/mL]
CC(C)c1csc(C(=O)N/N=C/c2ccc(N(C)C)cc2)n1 | 125 (≈ 395 µM) | 125 (≈ 395 µM) | 125 (≈ 395 µM) | 250 (≈ 790 µM) | 125 (≈ 395 µM) | 250 (≈ 790 µM) | 125 (≈ 395 µM) | 62.5 (≈ 198 µM) | 31.2 (≈ 98.8 µM) | 31.2 (≈ 98.8 µM)
CC(C)c1csc(C(=O)N/N=C/c2ccc(O)cc2)n1 | 125 (≈ 432 µM) | 16 (≈ 55.3 µM) | 31.2 (≈ 108 µM) | 125 (≈ 432 µM) | 125 (≈ 432 µM) | 31.2 (≈ 108 µM) | 125 (≈ 432 µM) | 31.2 (≈ 108 µM) | 31.2 (≈ 108 µM) | 16 (≈ 55.3 µM)
CC(C)c1csc(C(=O)NN)n1 | 250 (≈ 1350 µM) | 500 (≈ 2700 µM) | 250 (≈ 1350 µM) | 250 (≈ 1350 µM) | 125 (≈ 675 µM) | 250 (≈ 1350 µM) | 125 (≈ 675 µM) | 125 (≈ 675 µM) | 125 (≈ 675 µM) | 125 (≈ 675 µM)
CC(C)=NNC(=O)c1nc(C(C)C)cs1 | 125 (≈ 555 µM) | 125 (≈ 555 µM) | 125 (≈ 555 µM) | 250 (≈ 1110 µM) | 125 (≈ 555 µM) | 500 (≈ 2220 µM) | 125 (≈ 555 µM) | 500 (≈ 2220 µM) | 125 (≈ 555 µM) | 125 (≈ 555 µM)
C/C(=N/NC(=O)c1nc(C(C)C)cs1)c1ccc(Br)cc1 | 125 (≈ 341 µM) | 125 (≈ 341 µM) | 125 (≈ 341 µM) | 250 (≈ 683 µM) | 250 (≈ 683 µM) | 31.2 (≈ 85.3 µM) | 31.2 (≈ 85.3 µM) | 125 (≈ 341 µM) | 250 (≈ 683 µM) | 125 (≈ 341 µM)
C/C(=N/NC(=O)c1nc(C(C)C)cs1)c1ccc(O)cc1 | 250 (≈ 824 µM) | 31.2 (≈ 103 µM) | 250 (≈ 824 µM) | 125 (≈ 412 µM) | 125 (≈ 412 µM) | 31.2 (≈ 103 µM) | 125 (≈ 412 µM) | 125 (≈ 412 µM) | 125 (≈ 412 µM) | 125 (≈ 412 µM)
CC(C)c1csc(C(=O)N/N=C/c2ccccc2)n1 | 125 (≈ 457 µM) | 62.5 (≈ 229 µM) | 125 (≈ 457 µM) | 500 (≈ 1830 µM) | 125 (≈ 457 µM) | 62.5 (≈ 229 µM) | 250 (≈ 915 µM) | 31.2 (≈ 114 µM) | 31.2 (≈ 114 µM) | 16 (≈ 58.5 µM)
CC(=O)NNC(=O)c1nc(C(C)C)cs1 | 250 (≈ 1100 µM) | 125 (≈ 550 µM) | 125 (≈ 550 µM) | 500 (≈ 2200 µM) | 125 (≈ 550 µM) | 500 (≈ 2200 µM) | 125 (≈ 550 µM) | 500 (≈ 2200 µM) | 250 (≈ 1100 µM) | 125 (≈ 550 µM)
C/C(=N/NC(=O)c1nc(C(C)C)cs1)c1ccccc1 | 250 (≈ 870 µM) | 500 (≈ 1740 µM) | 125 (≈ 435 µM) | 250 (≈ 870 µM) | 250 (≈ 870 µM) | 500 (≈ 1740 µM) | 125 (≈ 435 µM) | 250 (≈ 870 µM) | 125 (≈ 435 µM) | 250 (≈ 870 µM)
C/C(=N/NC(=O)c1nc(C(C)C)cs1)c1ccc(Cl)cc1 | 31.2 (≈ 97.1 µM) | 125 (≈ 388 µM) | 125 (≈ 388 µM) | 125 (≈ 388 µM) | 125 (≈ 388 µM) | 125 (≈ 388 µM) | 62.5 (≈ 194 µM) | 125 (≈ 388 µM) | 125 (≈ 388 µM) | 125 (≈ 388 µM)
COc1cc(/C=N/NC(=O)c2nc(C(C)C)cs2)cc(OC)c1OC | 125 (≈ 344 µM) | 62.5 (≈ 172 µM) | 125 (≈ 344 µM) | 500 (≈ 1380 µM) | 250 (≈ 688 µM) | 125 (≈ 344 µM) | 125 (≈ 344 µM) | 31.2 (≈ 86 µM) | 125 (≈ 344 µM) | 31.2 (≈ 86 µM)
CC(C)c1csc(-c2nnc(S)o2)n1 | 16 (≈ 70.4 µM) | 16 (≈ 70.4 µM) | 16 (≈ 70.4 µM) | 125 (≈ 550 µM) | 31.2 (≈ 137 µM) | 31.2 (≈ 137 µM) | 8 (≈ 35.2 µM) | 31.2 (≈ 137 µM) | 31.2 (≈ 137 µM) | 31.2 (≈ 137 µM)
CC(C)c1csc(C(=O)N/N=C/c2ccc([N+](=O)[O-])cc2)n1 | 125 (≈ 393 µM) | 62.5 (≈ 196 µM) | 125 (≈ 393 µM) | 125 (≈ 393 µM) | 250 (≈ 785 µM) | 125 (≈ 393 µM) | 125 (≈ 393 µM) | 31.2 (≈ 98.2 µM) | 31.2 (≈ 98.2 µM) | 125 (≈ 393 µM)
C/C(=N/NC(=O)c1nc(C(C)C)cs1)c1ccc(C)cc1 | 250 (≈ 829 µM) | 250 (≈ 829 µM) | 125 (≈ 415 µM) | 250 (≈ 829 µM) | 125 (≈ 415 µM) | 125 (≈ 415 µM) | 125 (≈ 415 µM) | 500 (≈ 1660 µM) | 250 (≈ 829 µM) | 250 (≈ 829 µM)
C/C(=N/NC(=O)c1nc(C(C)C)cs1)c1ccc([N+](=O)[O-])cc1 | 250 (≈ 752 µM) | 125 (≈ 376 µM) | 250 (≈ 752 µM) | 250 (≈ 752 µM) | 250 (≈ 752 µM) | 500 (≈ 1500 µM) | 125 (≈ 376 µM) | 125 (≈ 376 µM) | 250 (≈ 752 µM) | 250 (≈ 752 µM)
O=C(O)c1cn(C2CC2)c2cc(N3CCNCC3)c(F)cc2c1=O [CIPROFLOXACIN] | ≤ 1 |  | ≤ 1 | ≤ 5 | ≤ 5 |  |  |  | ≤ 1 | ≤ 5
OC(Cn1cncn1)(Cn1cncn1)c1ccc(F)cc1F [FLUCONAZOLE] |  | ≤ 1 |  |  |  | ≤ 1 |  | ≤ 1 |  | 
NNC(=O)c1ccncc1 [ISONIAZID] |  |  |  |  |  |  | 0.25 (≈ 1.82 µM) |  |  | 
CCn1cc(C(=O)O)c(=O)c2cc(F)c(N3CCNCC3)cc21 [NORFLOXACIN] | ≤ 1 |  | ≤ 1 | ≤ 5 | ≤ 5 |  |  |  | ≤ 1 | ≤ 5
